The M2OR odorant receptor database

What was measured:
Details in all cases: stereoisomer not certain
[1] = target: T1, OR10H4 (Homo sapiens) (UniProt Q8NGA5)
T1 sequence (whole entry): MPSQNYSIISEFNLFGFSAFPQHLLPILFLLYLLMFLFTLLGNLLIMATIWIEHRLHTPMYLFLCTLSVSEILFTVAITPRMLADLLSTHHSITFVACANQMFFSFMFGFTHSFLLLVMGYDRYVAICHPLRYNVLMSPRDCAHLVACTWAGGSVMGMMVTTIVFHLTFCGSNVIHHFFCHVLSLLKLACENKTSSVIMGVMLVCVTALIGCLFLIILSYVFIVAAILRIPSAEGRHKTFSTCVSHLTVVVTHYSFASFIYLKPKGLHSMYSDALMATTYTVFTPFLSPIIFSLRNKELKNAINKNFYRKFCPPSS
Outline: (§1)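 Each receptor–molecule pair is labelled responsive or non-responsive (inactive) according to whether the original authors judged the measured signal statistically different from baseline. The data were taken from the main text and supplementary material of published papers and checked for typos and inconsistencies. Assay methods differed by source, with transient luciferase assays in mammalian cell lines being common.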

[2] = target: T2, OR10H5 (Homo sapiens) (UniProt Q8NGA6)
T2 sequence (whole entry): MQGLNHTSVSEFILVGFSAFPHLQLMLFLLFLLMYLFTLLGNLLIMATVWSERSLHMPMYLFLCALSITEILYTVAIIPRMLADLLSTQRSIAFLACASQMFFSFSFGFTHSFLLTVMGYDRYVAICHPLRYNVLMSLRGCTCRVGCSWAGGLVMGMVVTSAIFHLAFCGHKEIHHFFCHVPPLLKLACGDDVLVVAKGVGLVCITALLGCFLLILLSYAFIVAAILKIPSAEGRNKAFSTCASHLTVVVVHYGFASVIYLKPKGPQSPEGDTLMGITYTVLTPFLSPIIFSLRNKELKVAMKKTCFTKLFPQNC
Outline: as §1

[3] = target: T3, OR10J1 (Homo sapiens) (UniProt P30954)
T3 sequence (whole entry): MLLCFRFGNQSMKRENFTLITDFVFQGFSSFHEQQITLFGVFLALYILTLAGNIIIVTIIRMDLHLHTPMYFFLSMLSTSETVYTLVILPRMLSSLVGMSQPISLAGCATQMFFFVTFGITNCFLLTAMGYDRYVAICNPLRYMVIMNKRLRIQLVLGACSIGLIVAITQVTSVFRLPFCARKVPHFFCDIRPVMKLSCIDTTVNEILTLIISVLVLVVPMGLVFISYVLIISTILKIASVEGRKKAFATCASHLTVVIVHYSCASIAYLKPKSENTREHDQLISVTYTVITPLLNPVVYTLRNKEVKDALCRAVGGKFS
Outline: as §1

[4] = target: T4, OR10J3 (Homo sapiens) (UniProt Q5JRS4)
T4 sequence (whole entry): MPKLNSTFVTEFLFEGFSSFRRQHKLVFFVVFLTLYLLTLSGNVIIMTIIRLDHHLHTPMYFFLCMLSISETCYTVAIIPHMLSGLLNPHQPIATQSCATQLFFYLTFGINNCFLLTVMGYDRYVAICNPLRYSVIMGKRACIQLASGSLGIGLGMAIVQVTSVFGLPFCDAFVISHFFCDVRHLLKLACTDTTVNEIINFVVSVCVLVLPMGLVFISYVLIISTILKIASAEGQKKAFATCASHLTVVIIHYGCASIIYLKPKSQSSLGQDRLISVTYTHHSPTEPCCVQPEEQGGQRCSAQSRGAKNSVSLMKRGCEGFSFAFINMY
Outline: as §1

[5] = target: T5, OR10J5 (Homo sapiens) (UniProt Q8NHC4)
T5 sequence (whole entry): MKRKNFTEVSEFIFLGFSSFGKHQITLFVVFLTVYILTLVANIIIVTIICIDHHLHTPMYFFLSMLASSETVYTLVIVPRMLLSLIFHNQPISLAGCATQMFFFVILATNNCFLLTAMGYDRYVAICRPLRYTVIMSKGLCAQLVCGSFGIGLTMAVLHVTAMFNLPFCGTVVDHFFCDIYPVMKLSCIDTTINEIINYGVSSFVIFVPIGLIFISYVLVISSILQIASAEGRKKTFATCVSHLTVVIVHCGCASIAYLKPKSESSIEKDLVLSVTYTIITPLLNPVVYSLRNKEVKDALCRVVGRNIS
Outline: as §1

[6] = target: T6, OR10K1 (Homo sapiens) (UniProt Q8NGX5)
T6 sequence (whole entry): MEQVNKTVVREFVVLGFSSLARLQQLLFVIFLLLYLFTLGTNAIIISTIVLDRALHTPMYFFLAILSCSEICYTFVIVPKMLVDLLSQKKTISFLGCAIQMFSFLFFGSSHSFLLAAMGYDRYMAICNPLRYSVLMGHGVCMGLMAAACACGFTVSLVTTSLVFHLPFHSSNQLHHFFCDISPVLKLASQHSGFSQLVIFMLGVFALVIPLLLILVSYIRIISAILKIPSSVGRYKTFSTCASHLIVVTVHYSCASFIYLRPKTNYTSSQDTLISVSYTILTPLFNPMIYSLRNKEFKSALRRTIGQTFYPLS
Outline: as §1

[7] = target: T7, OR10K2 (Homo sapiens) (UniProt Q6IF99)
T7 sequence (whole entry): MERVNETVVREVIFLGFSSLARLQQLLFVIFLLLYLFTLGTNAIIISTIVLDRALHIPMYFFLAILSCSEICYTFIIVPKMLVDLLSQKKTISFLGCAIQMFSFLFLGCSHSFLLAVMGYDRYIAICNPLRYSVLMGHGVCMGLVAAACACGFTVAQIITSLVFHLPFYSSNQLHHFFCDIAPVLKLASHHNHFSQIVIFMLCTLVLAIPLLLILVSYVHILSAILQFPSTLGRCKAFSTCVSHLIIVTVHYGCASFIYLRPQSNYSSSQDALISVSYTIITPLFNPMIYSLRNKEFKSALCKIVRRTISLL
Outline: as §1

[8] = target: T8, OR10P1 (Homo sapiens) (UniProt Q8NGE3)
T8 sequence (whole entry): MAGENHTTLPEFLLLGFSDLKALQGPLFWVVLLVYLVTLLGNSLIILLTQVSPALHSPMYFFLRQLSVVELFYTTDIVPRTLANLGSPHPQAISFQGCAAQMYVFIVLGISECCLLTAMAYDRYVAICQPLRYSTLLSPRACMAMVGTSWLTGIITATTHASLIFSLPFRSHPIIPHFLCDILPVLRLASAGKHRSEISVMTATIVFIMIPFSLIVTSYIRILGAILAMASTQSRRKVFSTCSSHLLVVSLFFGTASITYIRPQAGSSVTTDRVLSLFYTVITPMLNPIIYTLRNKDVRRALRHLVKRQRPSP
Outline: as §1

[9] = target: T9, OR10Q1 (Homo sapiens) (UniProt Q8NGQ4)
T9 sequence (whole entry): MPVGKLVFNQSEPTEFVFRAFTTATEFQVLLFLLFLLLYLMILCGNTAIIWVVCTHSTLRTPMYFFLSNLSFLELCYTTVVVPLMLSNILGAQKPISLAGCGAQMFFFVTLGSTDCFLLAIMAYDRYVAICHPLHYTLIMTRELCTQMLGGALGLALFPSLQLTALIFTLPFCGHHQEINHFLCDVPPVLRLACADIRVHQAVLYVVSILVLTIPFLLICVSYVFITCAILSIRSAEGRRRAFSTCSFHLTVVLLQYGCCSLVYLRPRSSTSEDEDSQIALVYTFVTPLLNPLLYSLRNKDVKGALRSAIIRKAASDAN
Outline: as §1

Measured: odorant receptor agonist call

CCC(S)C(C)CO (centres undefined)
inactive: [1] | [2] | [3] | [4] | [5] | [6] | [7] | [8] | [9]
